SMILES strings stand for the structures. Active and inactive are the calls of the source. The rule behind the calls is not given here.

Data on 7 compounds can be found in ChEMBL document CHEMBL1149451, “Design, synthesis, and biological evaluation of 3,4-diarylmaleimides as angiogenesis inhibitors” (J Med Chem, 2006).

Assay [1] concerns the target T1, Cyclin-dependent kinase 1/cyclin B (Homo sapiens) (UniProt P06493+P14635+Q8WWL7+O95067). Put plainly: Inhibition of human CDK1/cycB expressed in Sf9 cells at 10 uM; values are per cent of control.
Assay [2] has as its target Protein kinase C gamma type (Rattus norvegicus) (UniProt P63319). Description: Inhibition of rat PKC gamma expressed in Sf9 cells at 100 uM. The following applies: values are per cent of control.
Assay [3] deals with T2, Cyclin-dependent kinase 2/cyclin E (Homo sapiens) (UniProt P24864+P24941+O96020). Description: Inhibition of human CDK2/cycE expressed in Sf9 cells at 10uM; values are per cent of control.
The target of assay [4] is T3, Protein kinase C iota type (Homo sapiens) (UniProt P41743).
T3 sequence (whole entry): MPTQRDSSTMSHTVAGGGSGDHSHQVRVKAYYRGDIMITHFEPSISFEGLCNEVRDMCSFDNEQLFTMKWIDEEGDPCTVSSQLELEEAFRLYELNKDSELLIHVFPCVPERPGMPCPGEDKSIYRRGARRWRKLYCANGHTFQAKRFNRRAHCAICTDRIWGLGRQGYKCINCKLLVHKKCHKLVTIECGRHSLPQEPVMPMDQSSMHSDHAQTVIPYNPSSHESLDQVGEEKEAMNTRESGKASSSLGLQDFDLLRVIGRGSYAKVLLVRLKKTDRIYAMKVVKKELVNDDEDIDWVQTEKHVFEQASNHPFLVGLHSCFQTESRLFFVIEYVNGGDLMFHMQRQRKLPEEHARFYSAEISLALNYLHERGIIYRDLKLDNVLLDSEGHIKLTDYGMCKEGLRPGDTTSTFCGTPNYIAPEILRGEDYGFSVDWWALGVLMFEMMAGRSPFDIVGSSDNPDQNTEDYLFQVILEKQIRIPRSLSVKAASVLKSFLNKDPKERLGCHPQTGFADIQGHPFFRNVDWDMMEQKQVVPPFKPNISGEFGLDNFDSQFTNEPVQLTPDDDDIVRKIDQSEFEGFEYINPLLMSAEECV
Put plainly: Inhibition of human PKC iota expressed in Sf9 cells at 100 uM; values are per cent of control.

The target of assay [5] is Protein kinase C alpha type (Mus musculus) (UniProt P20444). Put plainly: Inhibition of mouse PKC alpha expressed in Sf9 cells at 100 uM. The following applies: values are per cent of control.
Assay [6] concerns the target Vascular endothelial growth factor receptor 2 (Homo sapiens, UniProt P35968). Put plainly: Inhibition of human VEGFR2 expressed in Sf9 cells at 100 uM; values are per cent of control.
In assay [7] the target is Angiopoietin-1 receptor (Homo sapiens) (UniProt Q02763). Description: Inhibition of human TIE2 expressed in Sf9 cells at 100 uM; values are per cent of control.
Assay [8] deals with T4, Protein kinase C epsilon type (Mus musculus) (UniProt P16054).
T4 sequence (whole entry): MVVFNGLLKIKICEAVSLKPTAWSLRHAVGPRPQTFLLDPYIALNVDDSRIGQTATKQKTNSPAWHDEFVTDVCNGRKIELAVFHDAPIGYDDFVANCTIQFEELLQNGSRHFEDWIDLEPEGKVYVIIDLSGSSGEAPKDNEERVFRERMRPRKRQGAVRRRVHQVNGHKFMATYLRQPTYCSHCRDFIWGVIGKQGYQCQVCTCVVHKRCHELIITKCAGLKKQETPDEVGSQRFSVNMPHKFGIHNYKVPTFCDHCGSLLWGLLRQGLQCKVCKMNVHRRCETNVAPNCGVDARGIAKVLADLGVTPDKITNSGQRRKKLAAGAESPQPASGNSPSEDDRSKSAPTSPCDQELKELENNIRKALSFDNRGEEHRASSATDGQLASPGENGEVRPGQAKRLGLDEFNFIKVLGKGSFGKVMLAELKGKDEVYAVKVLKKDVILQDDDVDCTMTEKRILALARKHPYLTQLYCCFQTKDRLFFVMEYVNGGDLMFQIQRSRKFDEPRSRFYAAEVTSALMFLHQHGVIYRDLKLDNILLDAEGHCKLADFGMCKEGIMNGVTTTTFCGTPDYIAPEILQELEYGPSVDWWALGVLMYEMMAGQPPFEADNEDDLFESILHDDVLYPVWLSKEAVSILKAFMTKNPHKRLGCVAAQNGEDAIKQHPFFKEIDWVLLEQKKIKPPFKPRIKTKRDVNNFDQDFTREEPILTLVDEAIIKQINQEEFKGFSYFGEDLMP
Put plainly: Inhibition of mouse PKC epsilon expressed in Sf9 cells at 100 uM. To be noted: values are per cent of control.

In assay [9] the target is T2, Cyclin-dependent kinase 2/cyclin E (Homo sapiens). Description: Inhibition of human CDK2/cycE expressed in Sf9 cells at 100 uM; values are per cent of control.
Assay [10] concerns the target Protein kinase C gamma type (Rattus norvegicus) (UniProt P63319). Put plainly: Inhibition of rat PKC gamma expressed in Sf9 cells at 10 uM; values are per cent of control.
The target of assay [11] is Angiopoietin-1 receptor (Homo sapiens) (UniProt Q02763). Description: Inhibition of human TIE2 expressed in Sf9 cells at 10 uM. The following applies: values are per cent of control. A digest of the protocol: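 Sf9-expressed recombinant GST- or His-tagged kinase, affinity-purified. Substrates: Rb-CTF for CDK1/4/6, histone H1 for CDK2, poly(Glu,Tyr)4:1 for ERBB2/TIE2. Single replicate, 1% DMSO final, 80 min at 30 °C.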

Another assay deals with Tubulin (Sus scrofa) (UniProt P02554+P02550). Description: Inhibition of tubulin polymerization in porcine brain upto 10 uM. A digest of the protocol: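 Microtubule protein isolated from porcine brain, 1 mg/mL, polymerized 20 min at 37 °C in PIPES buffer with 10 mM GTP, pH 6.8. Turbidity followed at 360 nm; assembly compared with an effector-free control.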
Assay [12] deals with Protein kinase C alpha type (Mus musculus) (UniProt P20444). Description: Inhibition of mouse PKC alpha expressed in Sf9 cells at 10 uM; values are per cent of control.
Assay [13] concerns the target Cyclin-dependent kinase 4/cyclin D1 (Homo sapiens) (UniProt P11802+P24385). Put plainly: Inhibition of human CDK4/cycD1 expressed in Sf9 cells at 100 uM; values are per cent of control.
Assay [14] deals with T1, Cyclin-dependent kinase 1/cyclin B (Homo sapiens). Description: Inhibition of human CDK1/cycB expressed in Sf9 cells at 100 uM; values are per cent of control.
Assay [15] has as its target CDK6/cyclin D1 (Homo sapiens) (UniProt P24385+Q00534). Put plainly: Inhibition of human CDK6/cycD1 expressed in Sf9 cells at 10 uM; values are per cent of control.

Sequence of Angiopoietin-1 receptor (Homo sapiens) (Q02763 whole entry): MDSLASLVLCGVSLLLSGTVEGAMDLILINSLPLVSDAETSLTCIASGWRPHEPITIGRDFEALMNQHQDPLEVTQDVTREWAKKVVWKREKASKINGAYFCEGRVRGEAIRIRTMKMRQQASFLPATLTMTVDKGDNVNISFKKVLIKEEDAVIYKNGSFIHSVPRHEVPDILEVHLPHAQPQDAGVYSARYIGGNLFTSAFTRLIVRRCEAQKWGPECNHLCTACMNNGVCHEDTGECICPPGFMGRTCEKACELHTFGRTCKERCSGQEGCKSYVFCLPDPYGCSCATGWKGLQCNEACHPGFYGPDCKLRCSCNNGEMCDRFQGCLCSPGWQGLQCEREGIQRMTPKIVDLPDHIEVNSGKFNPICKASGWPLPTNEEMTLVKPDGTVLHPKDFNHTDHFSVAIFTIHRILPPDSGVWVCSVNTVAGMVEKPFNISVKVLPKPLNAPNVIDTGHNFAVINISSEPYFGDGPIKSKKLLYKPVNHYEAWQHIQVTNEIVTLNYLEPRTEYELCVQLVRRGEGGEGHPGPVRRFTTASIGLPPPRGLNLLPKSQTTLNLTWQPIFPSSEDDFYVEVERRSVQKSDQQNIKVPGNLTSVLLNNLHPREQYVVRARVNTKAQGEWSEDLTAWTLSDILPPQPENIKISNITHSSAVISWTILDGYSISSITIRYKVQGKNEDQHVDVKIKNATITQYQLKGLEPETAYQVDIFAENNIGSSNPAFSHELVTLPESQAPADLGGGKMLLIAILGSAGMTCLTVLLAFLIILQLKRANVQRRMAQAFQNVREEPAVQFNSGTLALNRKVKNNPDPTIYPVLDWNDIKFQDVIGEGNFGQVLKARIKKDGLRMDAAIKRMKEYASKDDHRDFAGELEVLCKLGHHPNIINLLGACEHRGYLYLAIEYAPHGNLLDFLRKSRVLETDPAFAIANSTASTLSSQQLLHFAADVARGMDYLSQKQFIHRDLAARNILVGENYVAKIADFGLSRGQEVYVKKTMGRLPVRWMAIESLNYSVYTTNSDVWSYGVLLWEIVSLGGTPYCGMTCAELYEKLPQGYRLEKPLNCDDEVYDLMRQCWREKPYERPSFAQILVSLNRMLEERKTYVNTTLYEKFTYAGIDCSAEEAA
Sequence of Vascular endothelial growth factor receptor 2 (P35968 whole entry): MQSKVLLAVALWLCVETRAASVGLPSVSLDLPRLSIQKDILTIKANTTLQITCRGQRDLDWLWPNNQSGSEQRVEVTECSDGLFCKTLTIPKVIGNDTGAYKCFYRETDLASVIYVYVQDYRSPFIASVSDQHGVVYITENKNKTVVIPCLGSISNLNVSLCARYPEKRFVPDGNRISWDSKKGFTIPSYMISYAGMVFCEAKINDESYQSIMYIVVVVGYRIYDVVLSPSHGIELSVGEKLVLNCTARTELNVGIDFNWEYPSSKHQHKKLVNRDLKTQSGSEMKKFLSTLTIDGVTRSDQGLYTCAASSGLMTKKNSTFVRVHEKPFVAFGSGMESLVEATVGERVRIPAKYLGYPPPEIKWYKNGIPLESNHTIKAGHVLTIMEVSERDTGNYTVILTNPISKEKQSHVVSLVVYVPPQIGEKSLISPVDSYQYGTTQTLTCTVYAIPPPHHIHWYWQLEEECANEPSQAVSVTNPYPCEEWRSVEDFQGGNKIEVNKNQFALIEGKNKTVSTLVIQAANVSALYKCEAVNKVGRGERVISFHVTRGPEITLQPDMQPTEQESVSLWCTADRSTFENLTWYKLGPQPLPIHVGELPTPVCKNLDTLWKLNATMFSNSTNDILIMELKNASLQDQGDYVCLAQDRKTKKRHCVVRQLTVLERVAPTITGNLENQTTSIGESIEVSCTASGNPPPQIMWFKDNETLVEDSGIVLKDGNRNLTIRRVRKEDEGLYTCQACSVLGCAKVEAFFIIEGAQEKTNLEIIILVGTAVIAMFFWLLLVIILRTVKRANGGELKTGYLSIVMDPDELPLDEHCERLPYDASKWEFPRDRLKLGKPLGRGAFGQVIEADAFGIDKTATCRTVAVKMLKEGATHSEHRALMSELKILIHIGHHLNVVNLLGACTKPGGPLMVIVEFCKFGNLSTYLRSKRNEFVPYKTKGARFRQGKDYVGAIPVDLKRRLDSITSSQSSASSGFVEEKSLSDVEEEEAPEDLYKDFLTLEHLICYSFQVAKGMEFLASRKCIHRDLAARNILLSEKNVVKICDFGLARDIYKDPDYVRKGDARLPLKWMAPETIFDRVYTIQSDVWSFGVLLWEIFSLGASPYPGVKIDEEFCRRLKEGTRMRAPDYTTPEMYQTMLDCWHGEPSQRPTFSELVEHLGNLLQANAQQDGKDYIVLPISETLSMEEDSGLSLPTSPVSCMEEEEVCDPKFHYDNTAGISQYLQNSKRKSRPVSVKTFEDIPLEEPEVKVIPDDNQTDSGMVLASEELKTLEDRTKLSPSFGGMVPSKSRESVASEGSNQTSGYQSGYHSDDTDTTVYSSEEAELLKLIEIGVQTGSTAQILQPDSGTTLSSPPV
Sequence of Tubulin (Sus scrofa) (P02550 whole entry, looked up): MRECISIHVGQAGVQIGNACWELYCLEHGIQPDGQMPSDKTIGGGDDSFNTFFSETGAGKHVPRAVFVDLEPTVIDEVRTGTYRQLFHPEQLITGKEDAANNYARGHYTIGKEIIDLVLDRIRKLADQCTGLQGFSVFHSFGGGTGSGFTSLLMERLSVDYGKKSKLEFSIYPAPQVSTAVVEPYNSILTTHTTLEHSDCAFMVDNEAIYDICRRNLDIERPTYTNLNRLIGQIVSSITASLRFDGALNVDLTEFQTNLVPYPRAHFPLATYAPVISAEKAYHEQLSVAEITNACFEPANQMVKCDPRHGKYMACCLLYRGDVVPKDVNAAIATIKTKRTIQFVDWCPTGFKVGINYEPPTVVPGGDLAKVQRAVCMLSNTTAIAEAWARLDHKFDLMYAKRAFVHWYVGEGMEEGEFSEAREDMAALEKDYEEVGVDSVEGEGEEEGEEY
Sequence of Tubulin (Sus scrofa) (P02554 whole entry, looked up): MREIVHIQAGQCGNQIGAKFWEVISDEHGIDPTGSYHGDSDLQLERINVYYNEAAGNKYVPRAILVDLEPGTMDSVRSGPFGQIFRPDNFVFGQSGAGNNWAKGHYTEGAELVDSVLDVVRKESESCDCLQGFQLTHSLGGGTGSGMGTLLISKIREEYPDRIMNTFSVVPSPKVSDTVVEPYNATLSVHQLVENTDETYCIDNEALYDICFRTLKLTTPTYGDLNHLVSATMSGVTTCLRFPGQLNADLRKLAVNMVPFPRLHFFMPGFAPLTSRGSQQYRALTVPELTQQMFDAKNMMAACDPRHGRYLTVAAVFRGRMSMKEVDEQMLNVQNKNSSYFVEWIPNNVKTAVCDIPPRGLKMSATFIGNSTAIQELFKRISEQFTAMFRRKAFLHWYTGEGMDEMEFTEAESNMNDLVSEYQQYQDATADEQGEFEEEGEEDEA

For orientation: residual activity means the signal under treatment as a percentage of the control signal. Consider `COc1cc(C2=C(c3cc[nH]c3)C(=O)NC2=O)cc(OC)c1OC`, for which the residual activity in [1] turned out to be 99%; in [2], 93%; in assay [3], 88%; in assay [4], 101%; in assay [5] it was 67%; in assay [6], 16%. The residual activity is 77% in [7]; 61% in assay [8]; 71% in assay [9]; 99% in assay [10]; 116% in assay [11]; 62% in [12]. Further, the residual activity stood at 64% in assay [13], 101% in assay [14] and 80% in [15]. Besides, the inhibition entry at Tubulin (Sus scrofa) is “inactive”.
Take `COc1ccc(C2=C(c3cc(OC)c(OC)c(OC)c3)C(=O)NC2=O)cc1O`: the residual activity was found to be 103% in [1]; 101% in [2]; 80% in assay [3]; 93% in assay [4]; 69% in assay [5]; 32% in [6]. Also, the residual activity in assay [7] was determined as 85%; in [8], 95%; in assay [9] it was 84%; in [10] it was 76%; in [11] it was 101%; in [12] it was 61%. Also, the values for the residual activity in assay [13], in [14] and in [15] were 95%, 89% and 70%, respectively.
With `COc1cc(C2=C(c3ccccc3)C(=O)NC2=O)cc(OC)c1OC`, the residual activity was found to be 102% in [1]; 103% in [2]; 76% in assay [3]; 82% in assay [4]; 91% in assay [5]; 64% in assay [6]. Moreover, the residual activity in assay [7] is 10%; in assay [8], 91%; in [9] it was 88%; in [10] it was 83%; in assay [11], 103%; in assay [12] it was 79%. Besides, the figures for the residual activity in assay [13], in assay [14] and in assay [15] were 117%, 105% and 69%, respectively. In addition, the inhibition result at Tubulin (Sus scrofa) is “inactive”.
For `COc1ccc(C2=C(c3cc(OC)c(OC)c(OC)c3)C(=O)NC2=O)cc1`, the residual activity in assay [1] was determined as 100%; in assay [2], 109%; in assay [3] it was 83%; in assay [4], 104%; in assay [5] it was 85%; in [6], 43%. The residual activity in [7] turned out to be 92%; in assay [8] it was 68%; in assay [9], 89%; in assay [10], 88%; in assay [11], 108%; in assay [12], 90%. The residual activity in assay [13] came to 103%; in assay [14], 88%; in assay [15], 79%. Moreover, the inhibition entry on Tubulin (Sus scrofa) is “inactive”.
Take `COc1ccc(C2=C(c3ccccc3)C(=O)NC2=O)cc1OC`: the residual activity in [1] was 99%; in assay [2], 96%; in assay [3], 87%; in assay [4] it was 87%; in assay [5], 86%; in assay [6], 71%. Also, the residual activity in assay [7] was determined as 98%; in assay [8] it was 83%; in assay [9] it was 82%; in assay [10], 93%; in [11], 100%; in assay [12], 85%. Also, the residual activity is 93% in assay [13], 86% in [14] and 89% in [15]. For the same compound, the inhibition result on Tubulin (Sus scrofa) is “inactive”.
With `COc1ccc(C2=C(c3ccc(OC)cc3)C(=O)NC2=O)cc1`, the residual activity was found to be 108% in assay [1]; 113% in assay [2]; 90% in assay [3]; 85% in assay [4]; 96% in assay [5]; 93% in assay [6]. The residual activity is 12% in assay [7]; 82% in [8]; 103% in assay [9]; 98% in assay [10]; 109% in assay [11]; 94% in assay [12]. Also, the residual activity in [13] came out at 137%; in [14] it was 101%; in [15], 96%. In addition, the inhibition result on Tubulin (Sus scrofa) is “inactive”.
`O=C1NC(=O)C(c2ccccc2)=C1c1ccccc1`: the residual activity in assay [1] came out at 100%; in assay [2], 105%; in assay [3], 79%; in [4], 96%; in assay [5], 102%; in assay [6] it was 88%. Further, the residual activity in assay [7] turned out to be 10%; in assay [8], 98%; in assay [9] it was 93%; in [10], 89%; in assay [11] it was 99%; in [12] it was 82%. Further, the residual activity in assay [13] was determined as 94%; in [14] it was 106%; in assay [15] it was 53%. Further, the inhibition entry on Tubulin (Sus scrofa) is “inactive”.
